Experimental data as given in paper PMC9989852 (Food and chemical toxicology : an international journal …, 2022).
Where “and” joins values, the source holds several entries; their conditions need not be identical. Equal values may be shown once.

Key:
pH of PFAS = assay type: physicochemical; conditions: PFAS (5%) in PBS, free acid form
[1] = ref Russell et al., 2015, Xu et al., 2020; cited from earlier work
kidney, spleen = assay: Kidney and spleen histopathology after 28-day dermal exposure; assay type: in vivo, B6C3F1 mice; conditions: 1.25–5%, 28 days, data not shown
Outline: (§1)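 Female B6C3F1 mice (5/group) received 25 μl/ear on the dorsal ear surfaces daily, with acetone as vehicle. Tissues were formalin-fixed about 24 h after the last dose: liver remainder, half spleen, right kidney and half ear pinna. Sections were paraffin-embedded, cut at 5 μm and stained with H&E. A veterinary pathologist read them per STP guideline and graded 1 (minimal) to 5 (severe) by extent.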

ear pinna = assay: Ear; assay type: in vivo, B6C3F1 mice; conditions: dermal, 28 days, mice affected of 5
Outline: as §1

[2] = system: auricular draining lymph nodes (dLNs); assay: Draining lymph node phenotyping by flow cytometry after 28-day dermal exposure; assay type: in vivo, B6C3F1 mice; conditions: 28 days
Outline: (§2)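 Female B6C3F1 mice (5/group) received 25 μl/ear daily to the dorsal ears in acetone. About 24 h after the last dose, tissues went into RPMI: both auricular dLNs, half spleen and one ear pinna. Single-cell suspensions were acquired on an LSR II, with populations gated per supplemental strategy and FMO gating controls. Results are mean ± SE, n=5, by one-way ANOVA.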

[3] = PFAS concentration in pooled urine; assay type: in vivo, B6C3F1 mice; conditions: 5%, dermal, 28 days; 5 pooled samples
Outline: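 Urine was caught in a weigh boat as it was excreted during CO2 euthanasia, about 24 h after the final daily ear dose (25 μl/ear, acetone vehicle; female B6C3F1 mice). The 5 mice per group were pooled, with variable volume. Samples underwent solid-phase extraction and LC/MS/MS, as linear isomer for short-chain analytes and linear plus branched for the comparator. Each group gave a single value without statistics.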

spleen = assay: Spleen phenotyping by flow cytometry after 28-day dermal exposure; assay type: in vivo, B6C3F1 mice; conditions: 28 days
Outline: as §2

B6C3F1 mice = assay: Organ weights and body weight after 28-day dermal exposure; assay type: in vivo; conditions: 28 days
liver (caudate) = assay: Liver gene expression; assay type: in vivo, B6C3F1 mice; conditions: dermal, 28 days
Outline: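 Dosing was daily topical to both dorsal ears (25 μl/ear, acetone vehicle) in female B6C3F1 mice. Liver caudate lobe or half ear pinna was stored in RNAlater and homogenized in RLT buffer. RNA was isolated on RNeasy columns with DNase, and 1–2 μg was reverse-transcribed. TaqMan real-time PCR was read as 2−ΔΔCT vs vehicle, normalized to β-actin. Statistics: ANOVA/Dunnett's, or Kruskal-Wallis/Dunn's for unequal variance.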

O=C(O)C(F)(F)C(F)(F)C(F)(F)C(F)(F)C(F)(F)C(F)(F)F [PFHpA, Perfluoroheptanoic acid]
pH (pH of PFAS): 1.49 | estimated half-life in humans [1]: 62 to 70 days | microscopic observations in the kidney or the spleen (kidney, spleen): No PFPeA, PFHxA, or PFHpA-related microscopic observations | Ear: Degeneration/regeneration, cartilage, focal, Mild (incidence) (ear pinna; 1.25%): 0 | Ear: Fibrosis, dermis, focal, Minimal (incidence) (ear pinna; 1.25%): 0 | Ear: Hyperkeratosis, epidermis, focal, Mild (incidence) (ear pinna; 1.25%): 0 | Ear: Hyperkeratosis, epidermis, focal, Minimal (incidence) (ear pinna; 1.25%): 0 | Ear: Hyperplasia, epidermis, focal, Mild (incidence) (ear pinna; 1.25%): 0 | Ear: Hyperplasia, epidermis, focal, Minimal (incidence) (ear pinna; 1.25%): 0 | Ear: Inflammation, mixed cell, dermis, Minimal (incidence) (ear pinna; 1.25%): 0 | Ear: Inflammation, mononuclear cell, dermis, Minimal (incidence) (ear pinna; 1.25%): 0 | Ear: Necrosis, epidermis, multifocal, Minimal (incidence) (ear pinna; 1.25%): 0 | Ear: Degeneration/regeneration, cartilage, focal, Mild (incidence) (ear pinna; 2.5%): 0 | Ear: Fibrosis, dermis, focal, Minimal (incidence) (ear pinna; 2.5%): 0 | Ear: Hyperkeratosis, epidermis, focal, Mild (incidence) (ear pinna; 2.5%): 0 | Ear: Hyperkeratosis, epidermis, focal, Minimal (incidence) (ear pinna; 2.5%): 0 | Ear: Hyperplasia, epidermis, focal, Mild (incidence) (ear pinna; 2.5%): 0 | Ear: Hyperplasia, epidermis, focal, Minimal (incidence) (ear pinna; 2.5%): 2/5 and 2 | Ear: Inflammation, mixed cell, dermis, Minimal (incidence) (ear pinna; 2.5%): 0 | Ear: Inflammation, mononuclear cell, dermis, Minimal (incidence) (ear pinna; 2.5%): 0 | Ear: Necrosis, epidermis, multifocal, Minimal (incidence) (ear pinna; 2.5%): 0 | Ear: Fibrosis, dermis, focal, Minimal (incidence) (ear pinna; 5%): 0 | Ear: Hyperkeratosis, epidermis, focal, Mild (incidence) (ear pinna; 5%): 0 | Ear: Hyperkeratosis, epidermis, focal, Minimal (incidence) (ear pinna; 5%): 4/5 and 4 | Ear: Hyperplasia, epidermis, focal, Mild (incidence) (ear pinna; 5%): 1/4 and 1 | Ear: Hyperplasia, epidermis, focal, Minimal (incidence) (ear pinna; 5%): 4/5 and 4 | Ear: Inflammation, mixed cell, dermis, Minimal (incidence) (ear pinna; 5%): 1 | Ear: Inflammation, mononuclear cell, dermis, Minimal (incidence) (ear pinna; 5%): 1 | Ear: Necrosis, epidermis, multifocal, Minimal (incidence) (ear pinna; 5%): 0 | dLN B-cells cell number ([2]; 1.25%): 5.40 ± 0.44 × 10^5 | dLN B-cells frequency ([2]; 1.25%): 13.44 ± 1.00% | dLN CD4^+ cell number ([2]; 1.25%): 1.77 ± 0.17 × 10^6 | dLN CD4^+ frequency ([2]; 1.25%): 43.44 ± 1.00% | dLN CD8^+ cell number ([2]; 1.25%): 11.50 ± 0.97 × 10^5 | dLN CD8^+ frequency ([2]; 1.25%): 28.26 ± 0.62% | dLN CD11b+ cell number ([2]; 1.25%): 3.18 ± 0.81 × 10^4 | dLN CD11b+ frequency ([2]; 1.25%): 0.74 ± 0.16% | dLN CD86 B-cells ([2]; 1.25%): 851.20 ± 55.68 MFI | dLN CD86 DCs ([2]; 1.25%): 22.90 ± 1.99 MFI x 10^2 | dLN Dendritic Cells cell number ([2]; 1.25%): 15.60 ± 6.03 × 10^4 | dLN Dendritic Cells frequency ([2]; 1.25%): 4.23 ± 1.95% | dLN Eosinophils cell number ([2]; 1.25%): 7.53 ± 1.81 × 10^2 | dLN MHCII B-cells ([2]; 1.25%): 33.30 ± 3.62 MFI × 10^2 | dLN NK cell number ([2]; 1.25%): 1.84 ± 0.21 × 10^4 | dLN NK frequency ([2]; 1.25%): 0.45 ± 0.03 % | dLN Neutrophils cell number ([2]; 1.25%): 8.55 ± 1.38 × 10^2 | dLN Total Cellularity ([2]; 1.25%): 4.05 ± 0.31 × 10^6 | dLN B-cells cell number ([2]; 2.5%): 8.69 ± 0.16 × 10^5 | dLN B-cells frequency ([2]; 2.5%): 14.86 ± 0.84% | dLN CD4^+ cell number ([2]; 2.5%): 2.47 ± 0.44 × 10^6 | dLN CD4^+ frequency ([2]; 2.5%): 41.54 ± 0.58% | dLN CD8^+ cell number ([2]; 2.5%): 17.20 ± 3.10 × 10^5 | dLN CD8^+ frequency ([2]; 2.5%): 28.6 ± 0.62% | dLN CD11b+ cell number ([2]; 2.5%): 6.87 ± 1.47 × 10^4 | dLN CD11b+ frequency ([2]; 2.5%): 1.09 ± 0.09% | dLN CD86 B-cells ([2]; 2.5%): 908.40 ± 44.09 MFI | dLN CD86 DCs ([2]; 2.5%): 25.10 ± 0.72 MFI x 10^2 | dLN Dendritic Cells cell number ([2]; 2.5%): 9.50 ± 1.42 × 10^4 | dLN Dendritic Cells frequency ([2]; 2.5%): 1.70 ± 0.17% | dLN Eosinophils cell number ([2]; 2.5%): 20.40 ± 3.85 × 10^2 | dLN MHCII B-cells ([2]; 2.5%): 44.30 ± 4.02 MFI × 10^2 | dLN NK cell number ([2]; 2.5%): 3.23 ± 0.68 × 10^4 | dLN NK frequency ([2]; 2.5%): 0.53 ± 0.03% | dLN Neutrophils cell number ([2]; 2.5%): 9.51 ± 1.88 × 10^2 | dLN Total Cellularity ([2]; 2.5%): 5.97 ± 1.06 × 10^6 | dLN B-cells cell number ([2]; 5%): 11.50 ± 1.39 × 10^5 | dLN B-cells frequency ([2]; 5%): 14.70 ± 0.13% | dLN CD4^+ cell number ([2]; 5%): 3.03 ± 0.31 × 10^6 | dLN CD4^+ frequency ([2]; 5%): 39.24 ± 0.83 % | dLN CD8^+ cell number ([2]; 5%): 22.10 ± 2.59 × 10^5 | dLN CD8^+ frequency ([2]; 5%): 28.36 ± 0.20% | dLN CD11b+ cell number ([2]; 5%): 13.40 ± 1.96 × 10^4 | dLN CD11b+ frequency ([2]; 5%): 1.69 ± 0.10 % | dLN CD86 B-cells ([2]; 5%): 879.80 ± 40.32 MFI | dLN CD86 DCs ([2]; 5%): 28.50 ± 0.78 MFI x 10^2 | dLN Dendritic Cells cell number ([2]; 5%): 18.20 ± 3.38 × 10^4 | dLN Dendritic Cells frequency ([2]; 5%): 2.28 ± 0.20% | dLN Eosinophils cell number ([2]; 5%): 22.80 ± 6.04 × 10^2 | dLN MHCII B-cells ([2]; 5%): 43.10 ± 1.85 MFI × 10^2 | dLN MHCII DCs ([2]; 5%): 58.90 ± 2.65 MFI × IQ^2 | dLN NK cell number ([2]; 5%): 4.78 ± 0.67 × 10^4 | dLN NK frequency ([2]; 5%): 0.61 ± 0.04% | dLN Total Cellularity ([2]; 5%): 7.78 ± 0.90 × 10^6 | urine PFAS concentration [3]: 1200 µg/mL | spleen MFI of CD86 on B-cells (spleen; 1.25%): increase | spleen frequency of CD8^+ T-cells (spleen; 1.25%): significant decrease | spleen frequency of eosinophils (spleen; 1.25%): significant decrease | spleen MFI of CD86 on B-cells (spleen; 2.5%): increase | spleen MFI of MHCII on B-cells (spleen; 2.5%): increase | spleen MFI of CD86 on B-cells (spleen; 5%): increase | spleen MFI of MHCII on B-cells (spleen; 5%): increase | spleen NK cell frequency (spleen; 5%): increase | spleen frequency of B-cells (spleen; 5%): significant decrease | spleen frequency of total DCs (spleen; 5%): increase | spleen number of NK cells (spleen; 5%): increase | body weight or overt signs of toxicity (B6C3F1 mice; 1.25–5%): no changes | thymus weights (% body weight) (B6C3F1 mice; 2.5%, not dose dependent): significantly increased | Liver weight (% body weight), increase vs vehicle-treated mice (B6C3F1 mice; 5%): 18% | kidney weights (% body weight) (B6C3F1 mice; 5%): significantly increased | liver Pparγ expression (liver (caudate); 1.25%): increasing | liver Pparδ expression (liver (caudate); 1.25%): decreasing | liver Cd36 gene expression, increase (liver (caudate); 2.5%): 4 fold | liver Lpl gene expression, increase (liver (caudate); 2.5%): 2.2 fold | liver Pparδ expression (liver (caudate); 2.5%): decreasing | liver Acox1 gene expression (liver (caudate); 5%): increase | liver Cd36 gene expression, increase (liver (caudate); 5%): 4.8 fold | liver Lpl gene expression, increase (liver (caudate); 5%): 2.3 fold | liver Pltp gene expression (liver (caudate); 5%): increase | liver Pparδ expression (liver (caudate); 5%): decreasing
